Measurements reported in ChEMBL document CHEMBL3259751, “A rational design strategy of the novel topoisomerase II inhibitors for the synthesis of the 4-O-(2-pyrazinecarboxylic)-4'-demethylepipodophyllotoxin with antitumor activity by diminishing the relaxation reaction of topoisomerase II-DNA decatenation” (Bioorg Med Chem, 2014).
Active and inactive are the calls of the source. The rule behind the calls is not given here.

Columns and labels:
[1] = Cytotoxicity against human HL-7702 cells after 48 hrs by MTT assay; format: cell-based, L02; settings: for IC50: Homo sapiens, L02, 48 h; for Activity: human, l02, 48 h
HepG2 [2] = test: Cytotoxicity against human HepG2 cells after 48 hrs by MTT assay; format: functional, cell-based; settings: for IC50: HepG2, 48 h
Procedure, shortened: (§1)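 Cells seeded at 3500–13,000 per well. A549, HeLa and HepG2 were grown in DMEM and BGC-823 in RPMI 1640, each with 10% CS plus penicillin/streptomycin, at 37 °C and 5% CO₂. Drug exposure lasted 2 days, followed by MTT readout at A₄₉₂, with untreated controls at 0.6–0.8. IC50 was the concentration cutting absorbance by 50%, interpolated by sigmoidal nonlinear regression. Run in triplicate.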

[3] = Octanol-water partition coefficient, log P of the compound; format: physicochemical
Procedure, shortened: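 Partitioning between 1-octanol and water. The compound concentration was measured in each phase, and logP was calculated as the log of the 1-octanol concentration over the water concentration. The water concentration was corrected by an index-error factor, Y = 2.555.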

A549 [4] = test: Cytotoxicity against human A549 cells after 48 hrs by MTT assay; format: functional, cell-based; settings: for IC50: A549, 48 h; procedure, shortened: as §1
HeLa [5] = test: Cytotoxicity against human HeLa cells after 48 hrs by MTT assay; format: functional, cell-based; procedure, shortened: as §1
[6] = (§2) Cytotoxicity against human BGC823 cells after 48 hrs by MTT assay; format: functional, cell-based; settings: BGC-823, 48 h; procedure, shortened: as §1
BGC-823 [7] = test: as §2; format: functional, cell-based; procedure, shortened: as §1
[8] = Cytotoxicity against human HL-7702 cells after 48 hrs by MTT assay relative to etoposide; format: functional, L02
HepG2 [9] = test: Selectivity ratio of etoposide IC50 to compound IC50 for human HepG2 cells; format: functional
A549 [10] = test: Selectivity ratio of etoposide IC50 to compound IC50 for human A549 cells; format: functional
HepG2 [11] = test: Cytotoxicity against human HepG2 cells; format: functional, cell-based; procedure, shortened: as §1
[12] = Cytotoxicity against human BGC823 cells; format: functional, cell-based; settings: BGC-823; procedure, shortened: as §1
BGC-823 [13] = test: Selectivity ratio of etoposide IC50 to compound IC50 for human BGC823 cells; format: functional
A549 [14] = test: Cytotoxicity against human A549 cells; format: functional, cell-based; procedure, shortened: as §1
[15] = biological target: DNA topoisomerase 2-alpha (Homo sapiens) (UniProt P11388); test: Inhibition of human DNA topoisomerase-2 using kDNA as substrate assessed as inhibition of DNA relaxation at 1 to 10 uM after 60 mins by agarose gel electrophoresis
DNA topoisomerase 2-alpha (Homo sapiens), sequence (P11388 whole entry): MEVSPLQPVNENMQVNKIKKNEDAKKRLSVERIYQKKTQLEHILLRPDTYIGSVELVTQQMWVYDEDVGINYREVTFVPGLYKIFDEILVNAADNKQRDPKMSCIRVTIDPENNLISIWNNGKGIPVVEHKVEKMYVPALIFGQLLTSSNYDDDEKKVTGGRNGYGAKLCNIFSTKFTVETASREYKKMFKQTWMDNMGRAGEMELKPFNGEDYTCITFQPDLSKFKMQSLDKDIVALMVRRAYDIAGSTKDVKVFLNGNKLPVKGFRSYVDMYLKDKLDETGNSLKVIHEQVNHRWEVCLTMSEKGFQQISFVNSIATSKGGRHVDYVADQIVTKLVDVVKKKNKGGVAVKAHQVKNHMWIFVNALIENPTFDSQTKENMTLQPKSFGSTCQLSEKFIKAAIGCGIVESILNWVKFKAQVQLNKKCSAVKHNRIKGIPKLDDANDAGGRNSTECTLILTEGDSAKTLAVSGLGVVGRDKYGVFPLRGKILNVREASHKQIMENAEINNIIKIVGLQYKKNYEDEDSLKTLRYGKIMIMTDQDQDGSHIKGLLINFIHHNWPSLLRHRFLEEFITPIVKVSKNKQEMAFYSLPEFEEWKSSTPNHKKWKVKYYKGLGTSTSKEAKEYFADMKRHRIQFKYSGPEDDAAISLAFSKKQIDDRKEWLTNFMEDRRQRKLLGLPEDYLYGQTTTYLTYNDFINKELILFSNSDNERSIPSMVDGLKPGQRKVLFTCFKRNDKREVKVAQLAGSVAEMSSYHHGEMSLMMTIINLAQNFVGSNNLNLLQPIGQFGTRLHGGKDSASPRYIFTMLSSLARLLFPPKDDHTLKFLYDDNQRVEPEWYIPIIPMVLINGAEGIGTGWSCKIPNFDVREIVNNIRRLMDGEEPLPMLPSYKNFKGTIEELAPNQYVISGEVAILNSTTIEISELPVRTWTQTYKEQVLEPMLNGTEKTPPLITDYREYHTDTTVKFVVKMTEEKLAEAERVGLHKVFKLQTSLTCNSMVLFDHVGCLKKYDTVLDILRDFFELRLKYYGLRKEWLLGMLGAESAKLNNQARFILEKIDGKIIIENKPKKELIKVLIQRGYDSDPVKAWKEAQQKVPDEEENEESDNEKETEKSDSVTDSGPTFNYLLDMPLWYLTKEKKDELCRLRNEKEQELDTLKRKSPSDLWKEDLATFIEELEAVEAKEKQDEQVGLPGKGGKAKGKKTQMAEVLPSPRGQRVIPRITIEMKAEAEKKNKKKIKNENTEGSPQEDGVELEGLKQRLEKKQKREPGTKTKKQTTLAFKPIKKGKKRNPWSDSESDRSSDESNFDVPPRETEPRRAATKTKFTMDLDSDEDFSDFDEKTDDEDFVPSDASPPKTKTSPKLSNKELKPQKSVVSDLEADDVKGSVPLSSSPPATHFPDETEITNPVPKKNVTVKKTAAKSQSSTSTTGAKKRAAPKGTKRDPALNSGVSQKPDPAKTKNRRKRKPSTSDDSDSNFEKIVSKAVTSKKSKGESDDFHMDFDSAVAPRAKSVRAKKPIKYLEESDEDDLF

HeLa [16] = test: Selectivity ratio of etoposide IC50 to compound IC50 for human HeLa cells after 48 hrs by MTT assay; format: functional
HeLa [17] = test: Induction of apoptosis in human HeLa cells assessed as late apoptotic cells at 10 uM after 48 hrs by Annexin V/propidium iodide staining-based flow cytometry (reference value: 2.3 %); format: functional
HeLa [18] = test: Cell cycle arrest in human HeLa cells after 24 hrs by propidium iodide staining-based flow cytometry; format: functional
HeLa [19] = test: Cell cycle arrest in human HeLa cells assessed as accumulation at G0/G1 phase at 5 uM after 24 hrs by propidium iodide staining-based flow cytometry (reference value: 37.26 %); format: functional
HeLa [20] = test: Induction of apoptosis in human HeLa cells assessed as early apoptotic cells at 1 uM after 48 hrs by Annexin V/propidium iodide staining-based flow cytometry (reference value: 2.7 %); format: functional
HeLa [21] = test: Cell cycle arrest in human HeLa cells assessed as accumulation at G0/G1 phase at 0.5 uM after 24 hrs by propidium iodide staining-based flow cytometry (reference value: 37.26 %); format: functional
HeLa [22] = test: Induction of apoptosis in human HeLa cells assessed as early apoptotic cells at 5 uM after 48 hrs by Annexin V/propidium iodide staining-based flow cytometry (reference value: 2.7 %); format: functional
HeLa [23] = test: Induction of apoptosis in human HeLa cells assessed as early apoptotic cells at 10 uM after 48 hrs by Annexin V/propidium iodide staining-based flow cytometry (reference value: 2.7 %); format: functional
HeLa [24] = test: Cell cycle arrest in human HeLa cells assessed as accumulation at G2/M phase at 5 uM after 24 hrs by propidium iodide staining-based flow cytometry (reference value: 5.29 %); format: functional
HepG2 [25] = test: Selectivity ratio of etoposide IC50 to compound IC50 for human HepG2 cells after 48 hrs by MTT assay; format: functional
HeLa [26] = test: Induction of apoptosis in human HeLa cells assessed as late apoptotic cells at 1 uM after 48 hrs by Annexin V/propidium iodide staining-based flow cytometry (reference value: 2.3 %); format: functional
HeLa [27] = test: Cell cycle arrest in human HeLa cells assessed as accumulation at G2/M phase at 1 uM after 24 hrs by propidium iodide staining-based flow cytometry (reference value: 5.29 %); format: functional
HeLa [28] = test: Induction of apoptosis in human HeLa cells after 48 hrs by Annexin V/propidium iodide staining-based flow cytometry; format: functional, cell-based
BGC-823 [29] = test: Selectivity ratio of etoposide IC50 to compound IC50 for human BGC823 cells after 48 hrs by MTT assay; format: functional
HeLa [30] = test: Cell cycle arrest in human HeLa cells assessed as accumulation at G2/M phase at 0.5 uM after 24 hrs by propidium iodide staining-based flow cytometry (reference value: 5.29 %); format: functional
A549 [31] = test: Selectivity ratio of etoposide IC50 to compound IC50 for human A549 cells after 48 hrs by MTT assay; format: functional
HeLa [32] = test: Induction of apoptosis in human HeLa cells assessed as late apoptotic cells at 5 uM after 48 hrs by Annexin V/propidium iodide staining-based flow cytometry (reference value: 2.3 %); format: functional
HeLa [33] = test: Cell cycle arrest in human HeLa cells assessed as accumulation at G0/G1 phase at 1 uM after 24 hrs by propidium iodide staining-based flow cytometry (reference value: 37.26 %); format: functional

| Compound | IC50 [1] | Activity [1] | IC50 (HepG2 [2]) | logP [3] | IC50 (A549 [4]) | IC50 (HeLa [5]) | IC50 [6] | Activity [8] | also measured |
| --- | --- | --- | --- | --- | --- | --- | --- | --- | --- |
| COc1cc([C@@H]2c3cc4c(cc3[C@@H](OC(=O)c3cnc(C)cn3)[C@H]3COC(=O)[C@H]23)OCO4)cc(OC)c1O | 18.6 µM | Dose-dependent effect | 14.2 µM | 0.38 | 10.5 µM | 9.56 µM | 1.5 µM | – | – |
| COc1cc([C@@H]2c3cc4c(cc3[C@@H](O)[C@H]3COC(=O)[C@H]23)OCO4)cc(OC)c1O [4'-DEMETHYLEPIPODOPHYLLOTOXIN] | 13 µM | Dose-dependent effect | 18.7 µM | 0.73 | 52.1 µM | 16 µM | 21.3 µM | – | Activity (HepG2 [2]): Dose-dependent effect; Activity (A549 [4]): Dose-dependent effect; Activity (HeLa [5]): Dose-dependent effect; Activity (BGC-823 [7]): Dose-dependent effect |
| COc1cc([C@@H]2c3cc4c(cc3[C@@H](OC(=O)Cn3cnc5c3c(=O)n(C)c(=O)n5C)[C@H]3COC(=O)[C@H]23)OCO4)cc(OC)c1O | 38 µM | Dose-dependent effect | 7.91 µM | 0.43 | 6.91 µM | 0.65 µM | 2 µM | 54% | – |
| COc1cc([C@@H]2c3cc4c(cc3[C@@H](NC(=O)c3cnc(C)cn3)[C@H]3COC(=O)[C@H]23)OCO4)cc(OC)c1O | 20.7 µM | Dose-dependent effect | 6.78 µM | 0.59 | 18.7 µM | 16.1 µM | 3.49 µM | – | – |
| COc1cc([C@@H]2c3cc4c(cc3[C@@H](Sc3nc[nH]n3)[C@H]3COC(=O)[C@H]23)OCO4)cc(OC)c1O | – | – | – | – | – | – | – | – | Ratio IC50 (HepG2 [9]): 2.73; Ratio IC50 (A549 [10]): 221; IC50 (HepG2 [11]): 0.42 µM; IC50 [12]: 0.28 µM; Ratio IC50 (BGC-823 [13]): 91; IC50 (A549 [14]): 0.76 µM |
| COc1cc([C@@H]2c3cc4c(cc3[C@@H](O[C@@H]3O[C@@H]5CO[C@@H](C)O[C@H]5[C@H](O)[C@H]3O)[C@H]3COC(=O)[C@H]23)OCO4)cc(OC)c1O [ETOPOSIDE] | 24.6 µM | Dose-dependent effect | 15.3 µM | 0.52 | 67.2 µM | 59.4 µM | 30.7 µM | – | IC50 (HepG2 [11]): 1.15 µM; inhibition [15]: Active; Activity (HepG2 [2]): Dose-dependent effect; IC50 [12]: 25.7 µM; Activity (A549 [4]): Dose-dependent effect; Activity (HeLa [5]): Dose-dependent effect; Activity (BGC-823 [7]): Dose-dependent effect; IC50 (A549 [14]): 168 µM |
| COc1cc([C@@H]2c3cc4c(cc3[C@@H](NC(=O)c3cc(O)c(O)c(O)c3)[C@H]3COC(=O)[C@H]23)OCO4)cc(OC)c1O | 14.8 µM | Dose-dependent effect | 27.4 µM | 0.29 | 33.5 µM | 22.3 µM | 24.2 µM | – | – |
| COc1cc([C@@H]2c3cc4c(cc3[C@@H](OC(=O)c3cn(C5CC5)c5cc(Cl)c(F)cc5c3=O)[C@H]3COC(=O)[C@H]23)OCO4)cc(OC)c1O | 41.8 µM | Dose-dependent effect | 16 µM | 0.69 | 10.1 µM | 0.6 µM | 17.4 µM | 70% | – |
| COc1cc([C@@H]2c3cc4c(cc3[C@@H](OC(=O)c3ccc5ccccc5n3)[C@H]3COC(=O)[C@H]23)OCO4)cc(OC)c1O | 20.1 µM | Dose-dependent effect | 9.18 µM | 0.8 | 19.2 µM | 20.5 µM | 28.8 µM | – | – |
| COc1cc([C@@H]2c3cc4c(cc3[C@@H](NC(=O)c3cnccn3)[C@H]3COC(=O)[C@H]23)OCO4)cc(OC)c1O | 53.6 µM | Dose-dependent effect | 6.64 µM | 0.43 | 16.5 µM | 10.8 µM | 14.4 µM | 117% | – |
| COc1cc([C@@H]2c3cc4c(cc3[C@@H](OC(=O)c3cnccn3)[C@H]3COC(=O)[C@H]23)OCO4)cc(OC)c1O | 52.4 µM | Dose-dependent effect | 1.21 µM | 0.33 | 3.83 µM | 0.6 µM | 4.15 µM | 114% | Ratio IC50 (HeLa [16]): 66; Activity (HeLa [17]): 45.5%; Activity (HeLa [18]): Dose-dependent effect; Activity (HeLa [19]): 4.01%; inhibition [15]: Active; Activity (HeLa [20]): 4.2%; Activity (HeLa [21]): 39.65%; Activity (HeLa [22]): 10.3%; Activity (HeLa [23]): 10.8%; Activity (HeLa [24]): 66.85%; Ratio IC50 (HepG2 [25]): 12; Activity (HeLa [26]): 7.2%; Activity (HeLa [27]): 60.96%; Activity (HeLa [28]): Dose-dependent effect; Ratio IC50 (BGC-823 [29]): 6; Activity (HeLa [30]): 19.88%; Ratio IC50 (A549 [31]): 16; Activity (HeLa [32]): 30.1%; Activity (HeLa [33]): 5.49% |
| COc1cc([C@@H]2c3cc4c(cc3[C@@H](NC(=O)Cn3cnc5c3c(=O)n(C)c(=O)n5C)[C@H]3COC(=O)[C@H]23)OCO4)cc(OC)c1O | 50.8 µM | Dose-dependent effect | 2.35 µM | 0.56 | 7.32 µM | 3.18 µM | 5.88 µM | 106% | – |
